Experimental data from different studies.
Compare with care: the assays were run in different laboratories.
Observed: cell growth or viability

Structure (SMILES) | cell line | assay | conditions | IC50
COc1cc(NC(=O)C(=O)[C@H](CC(C)C)NC(=O)[C@H](CC(C)C)NC(=O)[C@H](CC(C)C)NC(=O)c2ccc(-c3ccc(C(C)=O)cc3)o2)cc(OC)c1 | RPMI-8226 | MTS | 72 h | 36.1 nM
Cc1cc(N(CCO)CCO)ccc1C=O | ACHN | – | – | > 10 µg/mL
CC(=O)c1cccc(NC(=O)C(=O)[C@H](CC(C)C)NC(=O)[C@H](Cc2ccccc2)NC(=O)[C@H](CC(C)C)NC(=O)OCc2ccccc2)c1 | RPMI-8226 | MTS | 72 h | 163 nM
COc1ccc2[nH]cc(CCNc3nccc(Nc4cccc5c4ccn5C)n3)c2c1 | RPMI-8226 | fluorescence | 72 h | 12 nM
C[C@H]1O[C@@H](O[C@H]2[C@@H](O)C[C@H](O[C@H]3[C@@H](O)C[C@H](O[C@H]4CC[C@@]5(C)[C@H](CC[C@@H]6[C@@H]5C[C@@H](O)[C@]5(C)[C@@H](C7=CC(=O)OC7)CC[C@]65O)C4)O[C@@H]3C)O[C@@H]2C)C[C@H](O)[C@@H]1O | ReNcell VM | imaging | 24 h | ~2020 nM
Cc1cc(N(CCO)CCO)ccc1C(=O)O | ACHN | – | – | > 10 µg/mL
CC(C)C[C@H](NC(=O)OCc1ccccc1)C(=O)N[C@@H](Cc1c[nH]c2ccccc12)C(=O)N[C@@H](CC(C)C)C(=O)C(=O)Nc1cccc(S(C)(=O)=O)c1 | RPMI-8226 | MTS | 72 h | 33.2 nM
N[C@@H](Cc1ccc(N(CCCl)CCCl)cc1)C(=O)O | IOSE-144 | CCK-8 | 48 h | > 50000 nM
CCCCC/C=C\C/C=C\C/C=C\C/C=C\CCCC(=O)NCCO | ReNcell VM | – | 24 h | ~8000 nM
CC(C)C[C@H](NC(=O)OCc1ccccc1)C(=O)N[C@@H](CC(C)C)C(=O)N[C@@H](CC(C)C)C(=O)C(=O)Nc1cccc2cnccc12 | RPMI-8226 | MTS | 72 h | 133 nM
CCOP(=S)(OCC)Oc1nc(Cl)c(Cl)cc1Cl | ReNcell VM | – | 24 h | ~9900 nM
O=C(O)CCCc1ccc(N(CCCl)CCCl)cc1 | IOSE-144 | CCK-8 | 48 h | 16500 nM
C=C(C)[C@H]1Cc2c(ccc3c2O[C@@H]2COc4cc(OC)c(OC)cc4[C@@H]2C3=O)O1 | ReNcell VM | – | 24 h | 270 nM
Cc1cccc(-n2ncc(Cl)c(Cl)c2=O)c1 | NCI-H2444 | resazurin | 96 h | 240 nM
